# Measurements as given in ChEMBL document CHEMBL1142158, “Antibacterial activity and mechanism of action of a novel anilinouracil-fluoroquinolone hybrid compound” (Antimicrob Agents Chemother, 2007).
# The source made the active and inactive calls. No cut-off for these calls is given here.
# Key:
# [1] = Inhibition of Bacillus subtilis topoisomerase 4
# Streptococcus pneumoniae [2] = test: Antibacterial activity against penicillin-resistant Streptococcus pneumoniae 700677; format: functional
# In short: (§1)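 Streptococci tested by CLSI broth microdilution in Mueller-Hinton broth with 5% defibrinated horse blood, log-phase inoculum at 1 x 10^5 CFU/ml. Incubated 37°C with shaking, 16 to 20 h, in 5% humidified CO2. Compounds at 1% DMSO final. MIC is the lowest concentration without growth by OD600. Quadruplicate; highest MIC reported.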
# Staphylococcus aureus [3] = test: Antibacterial activity against Staphylococcus aureus Smith in presence of 10% FCS; format: functional
# Enterococcus faecium [4] = test: Antibacterial activity against vancomycin-resistant Enterococcus faecium B42762; format: functional
# In short: (§2)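 Broth microdilution per CLSI with modified incubation. Log-phase cultures in cation-adjusted Mueller-Hinton broth, seeded at 1 x 10^5 CFU/ml. Compounds from DMSO stocks, 1% DMSO final. Incubated 37°C, 16 to 20 h, shaken. Growth read as OD600. MIC is the lowest concentration with no apparent growth. Run in quadruplicate; highest value reported.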
# Staphylococcus aureus [5] = test: Antibacterial activity against methicillin-resistant Staphylococcus aureus 1132; format: functional; in short: as §2
# Bacillus thuringiensis [6] = test: Antibacterial activity against Bacillus thuringiensis 33679; format: functional
# Staphylococcus aureus [7] = test: Antibacterial activity against Staphylococcus aureus 25923; format: functional; in short: as §2
# Enterococcus faecalis [8] = test: Antibacterial activity against Enterococcus faecalis 29212; format: functional; in short: as §2
# Streptococcus pneumoniae [9] = test: Antibacterial activity against penicillin-resistant Streptococcus pneumoniae 700673; format: functional; in short: as §1
# Enterococcus faecium [10] = test: Antibacterial activity against vancomycin and linezolid-resistant Enterococcus faecium F118; format: functional; in short: as §2
# [11] = Inhibition of Bacillus subtilis gyrase
# Staphylococcus aureus [12] = test: Antibacterial activity against HB-EMAU-resistant Staphylococcus aureus Smith; format: functional; in short: as §2
# Enterococcus faecalis [13] = test: Antibacterial activity against vancomycin-resistant Enterococcus faecalis 700802; format: functional; in short: as §2
# Staphylococcus aureus [14] = test: Antibacterial activity against Staphylococcus aureus Smith 13709; format: functional; in short: as §2
# Bacillus cereus [15] = test: Antibacterial activity against Bacillus cereus 4342; format: functional
# Bacillus subtilis [16] = test: Inhibition of RNA synthesis in Bacillus subtilis BD54; format: functional, organism-based
# In short: (§3)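 B. subtilis BD54 grown to log phase in C plus 50 medium; compound in DMSO added with [8-3H]adenine at time zero, at 5x or 1x MIC; samples over time. DNA = alkali-insensitive TCA-insoluble label; RNA = total TCA-insoluble minus DNA. Effect judged against diluent-control incorporation.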
# Staphylococcus aureus [17] = test: Antibacterial activity against mupirocin-sensitive Staphylococcus aureus 2529; format: functional
# Escherichia coli [18] = test: Antibacterial activity against Escherichia coli J53; format: functional
# Klebsiella pneumoniae = test: Antibacterial activity against Klebsiella pneumoniae 5657; format: functional
# Enterococcus faecalis [19] = test: Antibacterial activity against vancomycin-resistant Enterococcus faecalis 51575; format: functional; in short: as §2
# Bacillus subtilis [20] = test: Inhibition of DNA synthesis in Bacillus subtilis BD54; format: functional, organism-based; in short: as §3
# Streptococcus pneumoniae [21] = test: Antibacterial activity against penicillin-resistant Streptococcus pneumoniae 700671; format: functional; in short: as §1
# Bacillus subtilis [22] = test: Inhibition of protein synthesis in Bacillus subtilis BD54; format: functional, organism-based
# In short: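 Log-phase B. subtilis BD54 in C plus 50 medium; compound in DMSO (5x or 1x MIC) and L-[4,5-3H]leucine added together at time zero; samples taken at intervals. Protein synthesis measured as TCA-precipitable radioactivity, compared with diluent-control incorporation.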
# Staphylococcus aureus [23] = test: Antibacterial activity against HB-EMAU-resistant and ciprofloxacin-resistant Staphylococcus aureus Smith; format: functional; in short: as §2
# Staphylococcus aureus [24] = test: Antibacterial activity against ciprofloxacin-resistant Staphylococcus aureus Smith; format: functional; in short: as §2
# Streptococcus pneumoniae [25] = test: Antibacterial activity against penicillin-resistant Streptococcus pneumoniae 700674; format: functional; in short: as §1
# [26] = tested on: Stenotrophomonas maltophilia; test: Antibacterial activity against Stenotrophomonas maltophilia 13637; format: functional
# Staphylococcus aureus [27] = test: Antibacterial activity against methicillin-resistant Staphylococcus aureus B42876; format: functional; in short: as §2
# Staphylococcus aureus [28] = test: Antibacterial activity against mupirocin-resistant Staphylococcus aureus 777; format: functional; in short: as §2
# Bacillus thuringiensis [29] = test: Antibacterial activity against Bacillus thuringiensis 10792; format: functional
# Pseudomonas aeruginosa = test: Antibacterial activity against Pseudomonas aeruginosa 27853; format: functional
# Streptococcus pneumoniae [30] = test: Antibacterial activity against Streptococcus pneumoniae 49619; format: functional; in short: as §1
# Bacillus cereus [31] = test: Antibacterial activity against Bacillus cereus 6464; format: functional
# Staphylococcus aureus [32] = test: Antibacterial activity against Staphylococcus aureus 1081; format: functional; in short: as §2
# [33] = target: T1, DNA polymerase subunit gamma-1 (Homo sapiens, UniProt P54098); test: Inhibition of human DNA polymerase gamma
# T1 sequence (P54098 whole entry): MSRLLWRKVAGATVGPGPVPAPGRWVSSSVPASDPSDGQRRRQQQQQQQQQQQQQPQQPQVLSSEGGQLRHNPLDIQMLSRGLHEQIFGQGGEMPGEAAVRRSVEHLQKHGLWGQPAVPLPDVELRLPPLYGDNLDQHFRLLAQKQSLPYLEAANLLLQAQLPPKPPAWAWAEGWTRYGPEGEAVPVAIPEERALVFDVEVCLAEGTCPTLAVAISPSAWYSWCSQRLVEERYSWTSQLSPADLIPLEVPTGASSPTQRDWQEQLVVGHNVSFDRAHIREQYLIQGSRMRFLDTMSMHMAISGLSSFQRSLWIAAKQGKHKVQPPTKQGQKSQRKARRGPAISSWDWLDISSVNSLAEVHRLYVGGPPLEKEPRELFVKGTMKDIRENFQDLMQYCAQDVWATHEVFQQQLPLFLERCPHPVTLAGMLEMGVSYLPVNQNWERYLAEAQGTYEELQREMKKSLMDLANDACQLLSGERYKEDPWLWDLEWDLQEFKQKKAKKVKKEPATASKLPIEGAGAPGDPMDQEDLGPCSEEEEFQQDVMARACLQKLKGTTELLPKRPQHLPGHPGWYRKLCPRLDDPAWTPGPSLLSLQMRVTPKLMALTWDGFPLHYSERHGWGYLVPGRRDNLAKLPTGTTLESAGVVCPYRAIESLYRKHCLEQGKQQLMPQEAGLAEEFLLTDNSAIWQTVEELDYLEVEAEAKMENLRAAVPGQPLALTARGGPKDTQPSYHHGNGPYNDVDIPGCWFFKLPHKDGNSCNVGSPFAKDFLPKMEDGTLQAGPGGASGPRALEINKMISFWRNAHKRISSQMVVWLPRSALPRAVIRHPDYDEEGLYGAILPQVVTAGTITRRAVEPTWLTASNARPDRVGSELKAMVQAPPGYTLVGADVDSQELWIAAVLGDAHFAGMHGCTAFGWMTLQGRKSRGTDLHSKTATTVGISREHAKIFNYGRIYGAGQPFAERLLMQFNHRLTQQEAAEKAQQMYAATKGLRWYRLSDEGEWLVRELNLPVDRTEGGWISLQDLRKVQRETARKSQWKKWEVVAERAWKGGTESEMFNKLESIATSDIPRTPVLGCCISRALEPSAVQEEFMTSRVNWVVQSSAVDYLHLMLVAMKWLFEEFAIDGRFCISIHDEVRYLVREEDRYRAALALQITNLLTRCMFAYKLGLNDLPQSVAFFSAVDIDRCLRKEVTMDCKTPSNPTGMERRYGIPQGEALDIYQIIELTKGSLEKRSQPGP
# In short: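 Calf thymus pol alpha or human pol gamma, 0.025 to 0.06 U, added to compound dilutions in reaction mixture; 25 min at 37°C; stopped with ice-cold 10% TCA/10 mM pyrophosphate; precipitated [3H]DNA collected on filters and counted. Ki values for dGTP-competitive inhibitors obtained by truncated assay lacking dGTP.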
# Streptococcus pyogenes = test: Antibacterial activity against Streptococcus pyogenes 12344; format: functional
# Enterococcus faecium [34] = test: Antibacterial activity against vancomycin-resistant Enterococcus faecium 1644; format: functional; in short: as §2
# Staphylococcus aureus [35] = test: Antibacterial activity against methicillin-resistant Staphylococcus aureus 1094; format: functional; in short: as §2
# Streptococcus pneumoniae [36] = test: Antibacterial activity against penicillin-resistant Streptococcus pneumoniae 700670; format: functional; in short: as §1
# Bacillus subtilis [37] = test: Antibacterial activity against Bacillus subtilis BD54; format: functional
# Staphylococcus aureus [38] = test: Antibacterial activity against methicillin-resistant Staphylococcus aureus 1123; format: functional; in short: as §2
# Enterococcus faecium [39] = test: Antibacterial activity against Enterococcus faecium 19434; format: functional; in short: as §2
# Bacillus anthracis = test: Antibacterial activity against Bacillus anthracis Sterne; format: functional
# Escherichia coli [40] = test: Antibacterial activity against ciprofloxacin-resistant Escherichia coli XL1-Blue; format: functional; in short: as §2
# [41] = Cytotoxicity against human MRC5 cells; format: cell-based
# In short: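 MRC-5 human diploid fibroblasts, 4 x 10^3 cells per well, exposed to compound from DMSO stock (final 1%) in minimal essential medium with 10% fetal calf serum for 72 h at 37°C beside a DMSO-only control.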
# Enterococcus faecalis [42] = test: Antibacterial activity against vancomycin-resistant Enterococcus faecalis 51299; format: functional; in short: as §2
smiles,measurement,setting,value
CCc1cc(Nc2cc(=O)n(CCCCO)c(=O)[nH]2)ccc1C,IC50,[1],> 500 µM
same,MIC,Streptococcus pneumoniae [2],2.5 µg/mL
same,MIC,Staphylococcus aureus [3],20 µg/mL
same,MIC,Enterococcus faecium [4],5 µg/mL
same,MIC,Staphylococcus aureus [5],5 µg/mL
same,MIC,Bacillus thuringiensis [6],2.5 µg/mL
same,MIC,Staphylococcus aureus [7],5 µg/mL
same,MIC,Enterococcus faecalis [8],5 µg/mL
same,MIC,Streptococcus pneumoniae [9],2.5 µg/mL
same,MIC,Enterococcus faecium [10],10 µg/mL
same,IC50,[11],> 500 µM
same,MIC,Staphylococcus aureus [12],> 80 µg/mL
same,MIC,Enterococcus faecalis [13],5 µg/mL
same,MIC,Staphylococcus aureus [14],5 µg/mL
same,MIC,Bacillus cereus [15],1.25 µg/mL
same,Activity,Bacillus subtilis [16],inactive
same,MIC,Staphylococcus aureus [17],20 µg/mL
same,MIC,Escherichia coli [18],> 80 µg/mL
same,MIC,Klebsiella pneumoniae,> 80 µg/mL
same,MIC,Enterococcus faecalis [19],5 µg/mL
same,Activity,Bacillus subtilis [20],Active
same,MIC,Streptococcus pneumoniae [21],2.5 µg/mL
same,Activity,Bacillus subtilis [22],inactive
same,MIC,Staphylococcus aureus [23],> 80 µg/mL
same,MIC,Staphylococcus aureus [24],5 µg/mL
same,MIC,Streptococcus pneumoniae [25],5 µg/mL
same,MIC,[26],> 80 µg/mL
same,MIC,Staphylococcus aureus [27],5 µg/mL
same,MIC,Staphylococcus aureus [28],10 µg/mL
same,MIC,Bacillus thuringiensis [29],1.25 µg/mL
same,MIC,Pseudomonas aeruginosa,> 80 µg/mL
same,MIC,Streptococcus pneumoniae [30],2.5 µg/mL
same,MIC,Bacillus cereus [31],1.25 µg/mL
same,MIC,Staphylococcus aureus [32],5 µg/mL
same,Ki,[33],> 1010 µM
same,MIC,Streptococcus pyogenes,1.25 µg/mL
same,MIC,Enterococcus faecium [34],2.5 µg/mL
same,MIC,Staphylococcus aureus [35],5 µg/mL
same,MIC,Streptococcus pneumoniae [36],5 µg/mL
same,MIC,Bacillus subtilis [37],1.25 µg/mL
same,MIC,Staphylococcus aureus [38],5 µg/mL
same,MIC,Enterococcus faecium [39],5 µg/mL
same,MIC,Bacillus anthracis,2.5 µg/mL
same,MIC,Escherichia coli [40],> 80 µg/mL
same,CC50,[41],46 µg/mL
same,MIC,Enterococcus faecalis [42],5 µg/mL
